Among the data in ChEMBL document CHEMBL3576808, “Phylum-specific regulation of resistomycin production in a Streptomyces sp. via microbial coculture” (J Nat Prod, 2015) are inhibition, Retention_time and MIC values, retold here.

In brackets after ≈: the same amount, converted by molar mass. Activity calls are given as the source filed them.

The test system of data set [1] is Brucella neotomae. The experiment in a line: Antimicrobial activity against Brucella neotomae ATCC 23459 assessed as inhibition of microbial growth at 50 ug/ml. In kind it is functional. The procedure, abridged:
(§1)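 Single-dose growth-inhibition test at 50 μg/mL. Stock culture (50 μL) went into 10 mL tryptic soy broth and was shaken overnight at 37 °C; X. axonopodis was grown at 30 °C instead. OD was read at 625 nm and cells were adjusted to about 5 × 10^5 CFU per 100 μL well. Compound was added to a 100 μL final volume and plates were incubated overnight.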

The subject of data set [2] is Pseudomonas aeruginosa. The experiment in a line: Antimicrobial activity against Pseudomonas aeruginosa ATCC 27853 assessed as inhibition of microbial growth at 50 ug/ml. In kind it is functional, organism-based. Summed up: as §1
Data set [3] has as its system Yersinia pestis. The experiment in a line: Antimicrobial activity against Yersinia pestis A1122 assessed as inhibition of microbial growth at 50 ug/ml. In kind it is functional, organism-based.
Data set [4] deals with Enterococcus faecalis. The experiment in a line: Antimicrobial activity against Enterococcus faecalis ATCC 29212 assessed as inhibition of microbial growth at 50 ug/ml. In kind it is functional, organism-based.
The subject of data set [5] is Burkholderia vietnamiensis. The experiment in a line: Antimicrobial activity against Burkholderia vietnamiensis ATCC BAA-248 assessed as inhibition of microbial growth at 50 ug/ml. The data set is classed as functional. The procedure, abridged:
as §1

Data set [6] is described as follows: Retention time of the compound by HPLC method. In kind it is physicochemical.
The test system of data set [7] is Escherichia coli. The experiment in a line: Antimicrobial activity against Escherichia coli ATCC 25922 assessed as inhibition of microbial growth at 50 ug/ml. The data set is classed as functional, organism-based. Summed up:
as §1

In data set [8] the test system is Xanthomonas axonopodis. The experiment in a line: Antimicrobial activity against Xanthomonas axonopodis ATCC 8718 assessed as inhibition of microbial growth at 50 ug/ml. In kind it is functional, organism-based. The procedure, abridged: as §1
For data set [9], the system named is Firmicutes. The experiment in a line: Antimicrobial activity against Firmicutes K940. The conditions noted are these: Bacillota. The data set is classed as functional. The procedure, abridged:
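Growth-inhibition assay against the inducing Actinobacteria (E906) and Firmicutes (K940) coculture isolates. Dose-response testing gave the MIC values. Bacteria were grown overnight in tryptic soy broth with shaking and read by OD at 625 nm. Wells were adjusted to about 5 × 10^5 CFU per 100 μL, compound was added to a 100 μL final volume, and plates were incubated overnight.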

The test system of data set [10] is Mycobacterium tuberculosis. The experiment in a line: Antimicrobial activity against Mycobacterium tuberculosis H37Rv assessed as inhibition of microbial growth at 50 ug/ml. The data set is classed as functional, organism-based.

What is called MIC is the smallest concentration in the dilution series that meets the test's criterion for growth inhibition. Low values mean inhibition by little substance, high ones a need for much substance.

`Cc1cc(O)c2c3c4c(cc(O)c13)C(C)(C)C(=O)c1c(O)cc(O)c(c1-4)C2=O` [HELIOMYCIN]: the inhibition result in data set [1], in data set [2], in data set [3], in data set [4], in [5] and in [7] was “inactive” in each case. The inhibition entry in data set [8] and in data set [10] was “inactive” throughout. Moreover, the Retention_time in data set [6] was 17.9 min. The compound also displayed an MIC in [9] of 0.25 µg/mL (≈ 0.664 µM).
